For data set [1], the system named is Streptococcus mutans. In words: Antibacterial activity against Streptococcus mutans at >128 ug/ml by CLSI protocol based method. The class given is functional, organism-based. In outline: (§1)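 Strains came from the Microbiological Resources Center, Bangkok, Thailand. Antibacterial testing followed Clinical and Laboratory Standards Institute recommendations.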

Data set [2] deals with Escherichia coli. In words: Antibacterial activity against Escherichia coli at >128 ug/ml by CLSI protocol based method. Format: functional, organism-based. In outline: as §1
For data set [3], the system named is Staphylococcus aureus. In words: Antibacterial activity against Staphylococcus aureus by CLSI protocol based method. Format: functional. A digest of the protocol: as §1
The subject of data set [4] is Shigella flexneri. Put plainly: Antibacterial activity against Shigella flexneri by CLSI protocol based method. The class given is functional. A digest of the protocol: as §1
The test system of data set [5] is Micrococcus luteus. Put plainly: Antibacterial activity against Micrococcus luteus at >128 ug/ml by CLSI protocol based method. The class given is functional, organism-based. In outline:
as §1

Data set [6] has as its system Pseudomonas aeruginosa. Put plainly: Antibacterial activity against Pseudomonas aeruginosa at >128 ug/ml by CLSI protocol based method. Format: functional, organism-based. In outline: as §1
Data set [7] relates to Shigella flexneri. In words: Antibacterial activity against Shigella flexneri at >128 ug/ml by CLSI protocol based method. Format: functional, organism-based. A digest of the protocol:
as §1

For data set [8], the system named is Staphylococcus epidermidis. Put plainly: Antibacterial activity against Staphylococcus epidermidis by CLSI protocol based method. The class given is functional. A digest of the protocol:
as §1

Data set [9] has as its system Streptococcus mutans. In words: Antibacterial activity against Streptococcus mutans by CLSI protocol based method. The class given is functional. In outline: as §1
Data set [10] relates to Escherichia coli. In words: Antibacterial activity against Escherichia coli by CLSI protocol based method. The class given is functional. In outline:
as §1

The subject of data set [11] is Micrococcus luteus. Put plainly: Antibacterial activity against Micrococcus luteus by CLSI protocol based method. Format: functional. In outline: as §1
Data set [12] relates to Pseudomonas aeruginosa. In words: Antibacterial activity against Pseudomonas aeruginosa by CLSI protocol based method. Format: functional. In outline: as §1
Data set [13] deals with Bacillus cereus. In words: Antibacterial activity against Bacillus cereus by CLSI protocol based method. The class given is functional. A digest of the protocol:
as §1

Data set [14] deals with Bacillus cereus. In words: Antibacterial activity against Bacillus cereus at >128 ug/ml by CLSI protocol based method. Format: functional, organism-based. A digest of the protocol: as §1
The subject of data set [15] is RAW264.7. Put plainly: Inhibition of LPS-induced nitric oxide production in mouse RAW264.7 cells incubated for 24 hrs by Griess reagent based assay. The following applies: raw264.7. The class given is functional, cell-based. A digest of the protocol:
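RAW 264.7 cells were seeded at 5.0 × 10^5 cells/mL and held 24 h at 37 °C, 5% CO2. Medium was discarded and cells were stimulated with 1 μg/mL LPS with or without compound for 24 h at 37 °C. Supernatant was mixed 1:1 with Griess reagent for 10 min at room temperature. Absorbance was read at 570 nm against a sodium nitrite calibration curve, giving IC50.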

Data set [16] can be described thus: Toxicity in mouse RAW264.7 cells assessed as cell viability at 10 uM by MTT assay. Format: cell-based. As to conditions: read-out: Activity.

Converted amounts (≈) assume the structure as drawn. The source made the active and inactive calls. The rule behind the calls is not given here.

On to `COc1c2c(cc3occ(-c4ccc(OCC=C(C)C)cc4O)c(=O)c13)OC(C)(C)C=C2`, for which the outcome in data set [1], in data set [2], in [5], in data set [6], in data set [7] and in [14] was inactive. The MIC in [3] and in [8] was 128 µg/mL (≈ 295 µM) in each case. For the same compound, the MIC result in data set [4], in [9], in data set [10], in data set [11], in data set [12] and in [13] was “inactive” each time.

In the case of `COc1cc(O)c2c(=O)c(-c3ccc(OCC=C(C)C)cc3)coc2c1`, the outcome in [1], in [2], in data set [5], in data set [6], in data set [7] and in data set [14] was inactive. For the same compound, the IC50 entry in data set [15] is “Not Active”. Besides, the MIC in data set [3] and in data set [8] was 128 µg/mL (≈ 363 µM) throughout. Moreover, the MIC result in [4], in data set [9], in data set [10], in data set [11], in [12] and in data set [13] was “inactive” each time. Further, the viability at 10 µM in data set [16] worked out at 65.3%.

In the case of `COc1c2c(cc3occ(-c4ccc(OCC=C(C)C)c(O)c4)c(=O)c13)OC(C)(C)C=C2`, the result in [1], in data set [2], in data set [5], in [6] and in data set [14] was inactive. In addition, the IC50 entry in data set [15] was “Not Active”. In addition, the MIC in [3], in data set [4] and in data set [8] was 128 µg/mL (≈ 295 µM) each time. For the same compound, the viability at 10 µM in data set [16] was determined as 64.5%. The MIC result in [9], in data set [10], in [11], in [12] and in data set [13] was “inactive” in each case.

In the case of `CC(C)=CCOc1ccc(-c2coc3cc(OCC=C(C)C)cc(O)c3c2=O)cc1`, the result in [1], in data set [2], in [5], in [6] and in data set [14] was inactive. Besides, in [15], the IC50 entry was “Not Active”. For the same compound, the MIC in data set [3], in [4] and in [8] was 128 µg/mL (≈ 315 µM) each time. Moreover, the viability at 10 µM in [16] is 72.2%. For the same compound, the MIC entry in data set [9], in data set [10], in [11], in [12] and in data set [13] was “inactive” throughout.

For the origin of these results see ChEMBL document CHEMBL4340580, “Antibacterial and Inhibitory Activities against Nitric Oxide Production of Coumaronochromones and Prenylated Isoflavones from Millettia extensa” (J Nat Prod, 2019).
